Screening results as filed in PubChem BioAssay.
Shown are actives, neighbours in structure and some others; about 1.6% of the full set was active somewhere.
PPC-1+TRAIL kill – PPC-1 cancer cell killing with TRAIL present. PPC-1 cells + TRAIL, ATPLite viability luminescence. cell killing (% activity), % at 4 µM or 5 µM. 0.41% of 220,000 active. AID 1443;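 active = cell killing above 50% in the first pass at 4 µM, then a duplicate retest at 5 µM averaging 50% or more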
FLuc stim CS – firefly luciferase counter-screen for stimulation assays; ATPlite luciferase biochemical, luminescence, 10 min; 0 = ATP-free wells, 1 = DMSO control; activation factor at 10 µM; 200,000 tested, under 10 active; P08659;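 active = luciferase activation factor, scaled between plate controls, of at least 2 with compound at 10 µM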
Target sequence (P08659 whole entry, looked up): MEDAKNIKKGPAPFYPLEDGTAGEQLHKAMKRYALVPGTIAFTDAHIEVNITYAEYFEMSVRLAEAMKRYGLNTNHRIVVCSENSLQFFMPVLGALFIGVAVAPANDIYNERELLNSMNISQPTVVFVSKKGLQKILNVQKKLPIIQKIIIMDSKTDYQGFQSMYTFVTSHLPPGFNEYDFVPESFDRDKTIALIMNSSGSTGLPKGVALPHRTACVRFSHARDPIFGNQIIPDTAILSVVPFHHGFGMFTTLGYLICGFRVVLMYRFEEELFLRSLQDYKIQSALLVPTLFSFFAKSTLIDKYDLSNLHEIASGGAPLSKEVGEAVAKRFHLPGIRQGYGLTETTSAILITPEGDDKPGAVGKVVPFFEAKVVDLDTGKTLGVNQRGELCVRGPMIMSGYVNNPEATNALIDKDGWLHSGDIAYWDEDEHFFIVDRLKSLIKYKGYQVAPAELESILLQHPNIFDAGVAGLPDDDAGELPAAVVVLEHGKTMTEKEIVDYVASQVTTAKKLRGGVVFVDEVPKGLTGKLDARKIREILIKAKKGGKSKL
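System: luciferase plus luciferin reagent, cell-free; medium: PBS as buffer for the ATP substrate; dosing: test compounds dosed from 2 mM stocks in 100% DMSO; timing: 10 min post-reagent at room temperature; measured by: luminescence measurement of luciferase light output; evaluation: luciferase activation, seen as luminescence increase over controls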
FLuc inh counter – inhibits firefly luciferase, flagging false hits in luciferase inhibition screens; ATPLite firefly luciferase biochemical luminescence, 10 min; 1.5% of 200,000 active; P08659; AID 1006; inhibition, % at 10 µM;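 active = inhibition above about 50% when tested at 10 µM, limit read from the data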
TRAIL sens C8 – sensitizes caspase-8 expressing cells to TRAIL | NB7+C8 cells + TRAIL, ATPlite viability luminescence | inhibition (viability loss, TRAIL sensitization), % at 10 µM | 1% of 360,000 active | AID 624354;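 active = compounds causing at least 50% loss of cell viability in the single-dose screen, relative to plate controls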
A number is an active result; - = inactive; . = not tested or not shown; ! = not active in a repeat.

SMILES | PPC-1+TRAIL kill | FLuc stim CS | FLuc inh counter | TRAIL sens C8
Cc1ccc(S(=O)(=O)NC(=O)NC2=NC(C)(C)N(c3ccc(Cl)c(Cl)c3)C(N)=N2)cc1 | . | . | . | 81.6
C=CCN=C1NN=C(c2ccc3c(c2)OCCO3)CS1 | - | - | 93.8 | -
O=C(Nc1nc2c(s1)CCCC2)c1ccc2ncsc2c1 | - | - | 59.0 | -
COC(=O)Cc1c(C)c2ccc(OCC(=O)N3CCOCC3)cc2oc1=O | - | - | - | -
Fc1ccccc1CSc1ccc(-c2ccco2)nn1 | - | - | 78 | -
Cc1nn(Cc2c(Cl)cccc2Cl)c(C)c1NC(=O)c1cn(-c2ccccc2)nc1-c1ccccc1 | - | - | - | 75.9
COc1ccc(N(C(=O)Cc2cccs2)C(C(=O)NC2CCCC2)c2ccncc2)cc1 (configuration not stated) | . | . | . | -
CN(C)CCCN(C(=O)c1ccc(S(=O)(=O)N2CCc3ccccc3C2)cc1)c1nc2ccc(F)cc2s1 | . | . | . | 84.8
O=C(O)c1ccccc1-c1cn2cc(Cl)ccc2n1 | - | - | 61.5 | -
O=C(COC(=O)c1ccc(S(=O)(=O)N2CCCC2)cc1)Nc1ccc(N2CCOCC2)cc1 | - | - | - | -
N/C(Cc1ccc(Cl)cc1)=N\OC(=O)c1cccc2ccccc12 | - | - | - | 67.8
Cc1cccc(C)c1NC(=O)CN(C)C(=O)C1CCN(c2ncnc3sc(C)c(C)c23)CC1 | . | . | . | -
CN(Cc1cccc(C(F)(F)F)c1)C(=O)C1CCC(=O)N(CC2CCCCC2)C1 (configuration not stated) | . | . | . | -
CSc1ccc(/C=C/C(=O)c2c(O)cc(C)oc2=O)cc1 | . | . | . | 63.8
CNC1=C(N(C(C)=O)c2ccc(Br)cc2)C(=O)c2ccccc2C1=O | 68 | - | - | 92
S=C(NCc1ccco1)N1CCN(c2ccccn2)CC1 | - | - | - | -
CN(NC(=O)c1ccc(Cl)cc1)c1nc(-c2ccccc2)nnc1C(F)(F)F | - | - | - | 48.7
CCn1c(=O)c2ccccc2n(Cc2ccccc2C)c1=O | . | . | . | -
O=C(c1ccc(N2CCOCC2)cc1)c1cccs1 | - | - | 65.7 | -
COc1ccc(CNC(=O)CSc2nnc3c(n2)[nH]c2ccc(OC)cc23)cc1 | . | . | . | -
CCOC(=O)c1oc2c(C)c(O)ccc2c(=O)c1-c1nncn1-c1ccccc1 | - | - | - | -
Cn1c(=N)n(CC(=O)O)c2ccccc21 | - | - | - | -
COc1ccc(C(=O)NC2CC3CCCC(C2)N3Cc2ccccc2)cc1OC (configuration not stated) | . | . | . | -
O=C(N/N=C/c1ccc(F)cc1)c1ccc(Br)cc1 | - | - | - | -
Nc1ccc(-c2nc3cc(N)ccc3o2)cc1 | . | . | . | -
SMILES | PPC-1+TRAIL kill | FLuc stim CS | FLuc inh counter | TRAIL sens C8
COc1ccc(C2CC(=O)c3cnc(N4CCc5ccccc54)nc3C2)c(OC)c1 (configuration not stated) | - | - | - | .
CCN1C/C(=C/c2ccc(OC)c(O)c2)C(=O)/C(=C/c2ccc(OC)c(O)c2)C1 | 50 | - | - | -
COc1cc(SC#N)ccc1N=Cc1c(C)[nH]n(-c2ccc(Cl)cc2)c1=O | - | - | - | 68
Cc1ccsc1/C=C/c1ccc2ccccc2n1 | - | - | - | 56
Cc1ccc(CSc2ccc(-c3ccco3)nn2)cc1 | - | - | 55 | -
O=C1C2C3C=CC(CC3)C2C(=O)N1/N=C/c1c[nH]c2ccccc12 (configuration not stated) | - | - | 51.6 | -
O=C(CSc1nncc2ccccc12)Nc1ccccc1 | . | . | . | -
CCCCC(CC)CO (configuration not stated) | . | . | . | -
N/C(=N\OC(=O)c1cccc2ccccc12)c1cccnc1 | - | - | - | -
CSc1ccccc1-c1nnc(-c2ccc(C)cc2)o1 | - | - | 71.4 | 61.7
O=C1c2ccccc2C(c2nc3ccccc3[nH]2)N1c1ccccn1 (configuration not stated) | . | . | . | -
CC(=O)N1Cc2ccccc2C(C)CC12CCCC2 (configuration not stated) | - | - | - | -
Cc1cc(NC2CCCC2)n2ncc(-c3ccccc3)c2n1 | . | . | . | 59
COc1ccc(Cc2nnc(N/N=C/c3ccc(O)cc3)[nH]c2=O)cc1OC | - | - | - | 61.2
COc1ccc2c(c1)C(=O)/C(=C/C=C/c1ccccc1)CC2 | - | - | - | -
CCOc1ccc2nc(NC(=O)c3cccc(N4C(=O)CCC4=O)c3)sc2c1 | . | . | . | 56
COc1ccccc1N1CCN(Cc2ccc(OC)c(OC)c2OC)CC1 | - | - | - | -
O=C(NCCOc1ccccc1F)c1ccccc1SCc1ccc(F)cc1 | - | - | - | -
CNC(=O)NC(=O)COC(=O)CCCOc1ccc(OC)cc1 | - | - | - | -
C=CCNc1ncnc2c1cnn2-c1ccc(OC)cc1 | - | - | 59 | -
COc1ccc2c(c1)CC/C2=N\OC(=O)c1ccccc1OC | - | - | 72 | -
COc1ccc(C(C(=O)NC2CCCCC2)N(C(=O)CCl)c2ccc(OC)cc2)cc1 (configuration not stated) | - | - | - | 96
CSc1nc2ccc(NC(=O)c3ccccn3)cc2s1 | . | . | . | 82
Cn1c(N=Nc2ccccc2)nc2ccccc21 | 85 | - | 95 | 93
O=C(COc1ccc(-c2nnco2)cc1)Nc1c(F)cccc1F | . | . | . | -
SMILES | PPC-1+TRAIL kill | FLuc stim CS | FLuc inh counter | TRAIL sens C8
CCOC(=O)c1cn(-c2ccc(F)c(F)c2F)c2c(F)c(F)c(F)cc2c1=O | - | - | - | 64
O=C(Nc1ccccc1)Nc1ccc2ncoc2c1 | - | - | - | -
Cn1c(CCNC(=O)c2ccco2)nc2cc(NC(=O)c3ccco3)ccc21 | - | - | - | -
Cc1csc(=O)n1CCC(=O)OCc1nnc(-c2ccc([N+](=O)[O-])cc2)o1 | . | . | . | -
C/C(=N\NC(=O)c1cc(Br)ccc1O)c1cccs1 | - | - | 64.7 | -
CCC(C)c1ccc(NC(=O)Nc2cccnc2)cc1 (configuration not stated) | . | . | . | 48.8
Clc1ccc(CSc2ccc(-c3ccccn3)nn2)cc1 | - | - | - | -
Cc1[nH]n2c(=O)c3c(nc2c1-c1ccc(Cl)cc1)CCC3 | - | - | - | -
Cc1ccc(NC(=O)c2ccccc2)s1 | - | - | 76.1 | 53.0
Clc1cccc(CSc2ccc(-c3ccco3)nn2)c1 | - | - | - | -
Cc1cccc(/C(N)=N/OC(=O)COc2ccccc2Cl)c1 | - | - | - | -
Cc1ccc(-n2[nH]c(C)c(/C=N/NC(=O)c3ccc(O)cc3O)c2=O)cc1 | . | . | . | 73
CC(=O)c1cccc(NC(=O)Nc2ccc(C(=O)N3CCCC3)cc2)c1 | - | - | 61 | -
